We go through seven molecules from PMC9870662 (Medicinal Chemistry Research, 2023).

By pIC50 is commonly meant −log10 of the IC50, conventionally taken in molar units. As a reminder, the inhibition is the percentage by which the read-out fell short of the control. For orientation: IC50 means the concentration that inhibits the measured activity by half.

pIC50: −log10 of the molar value. Like-named read-outs stand apart in the source and are kept apart here.

One assay has as its target T1, Ovine COX-1 (Ovis aries, UniProt P05979).
T1 sequence (P05979 25-600): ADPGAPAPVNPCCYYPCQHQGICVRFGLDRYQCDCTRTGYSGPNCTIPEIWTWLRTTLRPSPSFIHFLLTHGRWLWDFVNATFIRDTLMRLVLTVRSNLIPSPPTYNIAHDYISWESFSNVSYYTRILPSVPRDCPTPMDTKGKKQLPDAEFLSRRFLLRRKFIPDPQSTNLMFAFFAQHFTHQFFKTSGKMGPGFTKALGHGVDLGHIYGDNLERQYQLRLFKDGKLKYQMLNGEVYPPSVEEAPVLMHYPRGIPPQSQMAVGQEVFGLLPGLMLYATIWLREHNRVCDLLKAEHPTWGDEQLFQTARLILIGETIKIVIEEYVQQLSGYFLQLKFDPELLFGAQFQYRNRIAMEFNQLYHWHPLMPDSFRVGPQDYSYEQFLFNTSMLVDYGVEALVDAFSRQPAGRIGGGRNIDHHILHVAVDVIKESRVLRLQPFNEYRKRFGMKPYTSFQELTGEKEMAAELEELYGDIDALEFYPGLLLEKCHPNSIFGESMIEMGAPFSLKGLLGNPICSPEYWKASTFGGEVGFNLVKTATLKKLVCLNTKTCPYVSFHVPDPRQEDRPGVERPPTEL
Nature of the assay: COX-1 enzyme inhibition assay. The assay is classed as biochemical. Conditions: for IC50: read-out: IC50 in µM Ovine COX-1, fluorescent enzyme kit.

In a further assay the target is T2, Human recombinant COX-2 (Homo sapiens, UniProt P35354).
T2 sequence (P35354 18-604): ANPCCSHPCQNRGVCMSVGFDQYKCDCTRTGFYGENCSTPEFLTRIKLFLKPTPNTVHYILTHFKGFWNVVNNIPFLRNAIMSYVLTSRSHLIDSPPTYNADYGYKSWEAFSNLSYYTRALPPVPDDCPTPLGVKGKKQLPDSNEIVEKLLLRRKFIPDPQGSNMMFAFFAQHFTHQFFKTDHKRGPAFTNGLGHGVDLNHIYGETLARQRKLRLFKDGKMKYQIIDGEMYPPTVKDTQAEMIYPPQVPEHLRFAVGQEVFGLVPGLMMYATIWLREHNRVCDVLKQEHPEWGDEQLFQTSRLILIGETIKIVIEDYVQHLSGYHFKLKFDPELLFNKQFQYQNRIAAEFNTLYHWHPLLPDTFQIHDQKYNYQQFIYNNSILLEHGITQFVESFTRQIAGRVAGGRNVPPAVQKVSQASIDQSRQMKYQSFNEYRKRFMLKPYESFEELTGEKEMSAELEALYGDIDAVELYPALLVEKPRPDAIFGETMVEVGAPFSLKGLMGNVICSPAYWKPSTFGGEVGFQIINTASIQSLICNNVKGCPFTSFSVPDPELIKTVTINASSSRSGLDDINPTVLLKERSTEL
Nature of the assay: biochemical. The settings on record: for IC50: read-out: IC50 in µM Human recombinant COX-2.

Another assay relates to male NMRI mice. Nature of the assay: Acetic acid-induced writhing test. The assay is classed as in vivo. The settings on record: for Response (n) Mean ± SD: number of writhing responses during 30 min, eight mice; for ED50: Mus musculus, ip, read-out: Estimated ED50 (mg/kg) (95% Confidence Interval); for Estimated ED50 (mg/kg) (95% Confidence Interval): i.p., nonlinear regression of log dose-response curve.

In assay [1] the test system is MCF-7 breast cancer cell line. Nature of the assay: MTT cytotoxicity assay. Conditions: for inhibition at 10 µM: Homo sapiens, MCF7, 72 h, read-out: % Inhibition (10 µM); for % Inhibition (10 µM): MCF-7, 72 h, MTT. The assay is classed as cell-based. The essentials: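 MCF-7 cells from IBRC seeded in RPMI1640 at 37 °C, 5% CO2, high humidity. After one day, medium replaced with medium containing test compound; celecoxib as reference, plain medium as control. Incubated 72 h, then MTT added for 4 h at 37 °C. Supernatant removed, cells exposed to DMSO 20 min at 37 °C, absorbance read at 570 nm.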
In general terms: Formazan colour is commonly taken as a measure of viable cells.

On to `COc1ccccc1-c1cc(-c2ccc(S(C)(=O)=O)cc2)nc2nc3ccccc3n12` [Compound 5e, 4-(2-Methoxyphenyl)-2-(4-(methylsulfonyl)phenyl)benzo[4,5]imidazo[1,2-a]pyrimidine], for which the results for the pIC50 against Ovine COX-1 and on Human recombinant COX-2 were 5.16 and 7.22, respectively. At Human recombinant COX-2 (COX-1 vs COX-2), the “Selectivity Index (SI)” value came to 115. Moreover, the “Response (n) Mean ± SD” value in the assay with male NMRI mice (5 mg/kg i.p.) was 38.38 ± 1.32; in the assay with male NMRI mice (10 mg/kg i.p.), 36.63 ± 1.41; with male NMRI mice (20 mg/kg i.p.) it was 28.25 ± 3.99; in the assay with male NMRI mice (40 mg/kg i.p.), 19.13 ± 3.76; in the assay with male NMRI mice (80 mg/kg i.p.) it was 15 ± 1.58. Further, in the assay with male NMRI mice, the ED50 is 29 mg/kg. In addition, in assay [1], the inhibition at 10 µM was 74.3%.

As to `COc1ccc(-c2cc(-c3ccc(S(C)(=O)=O)cc3)nc3nc4ccccc4n23)cc1` [Compound 5g, 4-(4-Methoxyphenyl)-2-(4-(methylsulfonyl)phenyl)benzo[4,5]imidazo[1,2-a]pyrimidine], the pIC50 at Ovine COX-1 was under 4.00; on Human recombinant COX-2, 5.27. Also, the “Selectivity Index (SI)” value at Human recombinant COX-2 (COX-1 vs COX-2) is on record as over 18.5. Besides, the “Response (n) Mean ± SD” value is 36.63 ± 1.32 in the assay with male NMRI mice (10 mg/kg i.p.), 29.13 ± 6.27 with male NMRI mice (20 mg/kg i.p.), 21.88 ± 3.37 in the assay on male NMRI mice (40 mg/kg i.p.) and 13.63 ± 1.32 with male NMRI mice (80 mg/kg i.p.). Besides, in the assay with male NMRI mice, the ED50 was 32.1 mg/kg. For the same molecule, the inhibition at 10 µM in assay [1] came to 79.6%.

For `COc1cc(-c2cc(-c3ccc(S(C)(=O)=O)cc3)nc3nc4ccccc4n23)cc(OC)c1OC` [Compound 5i, 4-(3,4,5-Trimethoxyphenyl)-2-(4-(methylsulfonyl)phenyl)benzo[4,5]imidazo[1,2-a] pyrimidine], the figures for the pIC50 against Ovine COX-1 and at Human recombinant COX-2 were 4.79 and 6.24, respectively. Further, the “Selectivity Index (SI)” value at Human recombinant COX-2 (COX-1 vs COX-2) was determined as 28.1. The “Response (n) Mean ± SD” value in the assay on male NMRI mice (10 mg/kg i.p.) amounted to 39.25 ± 2.38; with male NMRI mice (20 mg/kg i.p.), 30.87 ± 3.82; in the assay with male NMRI mice (40 mg/kg i.p.), 24.62 ± 3.04; in the assay with male NMRI mice (80 mg/kg i.p.) it was 15.87 ± 3.18. The ED50 with male NMRI mice is 40.1 mg/kg. Moreover, the inhibition at 10 µM in assay [1] turned out to be 77.9%.

Regarding `CS(=O)(=O)c1ccc(-c2cc(-c3ccccc3F)n3c(n2)nc2ccccc23)cc1` [Compound 5j, 4-(2-Flourophenyl)-2-(4-(methylsulfonyl)phenyl)benzo[4,5]imidazo[1,2-a]pyrimidine], the IC50 at Ovine COX-1 was determined as 14 µM; at Human recombinant COX-2, 0.28 µM. Besides, the “Selectivity Index (SI)” value on Human recombinant COX-2 is 50. Also, the “Response (n) Mean ± SD” value was 33.75 ± 1.39 in the assay with male NMRI mice (5 mg/kg i.p.); 25.88 ± 2.98 in the assay on male NMRI mice (10 mg/kg i.p.); 19.88 ± 3.06 with male NMRI mice (20 mg/kg i.p.); 16.75 ± 3.11 with male NMRI mice (40 mg/kg i.p.); 13.38 ± 2.45 in the assay with male NMRI mice (80 mg/kg i.p.). Moreover, the “Estimated ED50 (mg/kg) (95% Confidence Interval)” value in the assay with male NMRI mice is given as 15.34 (13.14–17.89) mg/kg. In assay [1], the “% Inhibition (10 µM)” value came to 76.73%.

Regarding `CS(=O)(=O)c1ccc(-c2cc(-c3cccc(F)c3)n3c(n2)nc2ccccc23)cc1` [Compound 5k, 4-(3-Flourophenyl)-2-(4-(methylsulfonyl)phenyl)benzo[4,5]imidazo[1,2-a]pyrimidine], the IC50 on Ovine COX-1 was over 100 µM; at Human recombinant COX-2, 5.8 µM. Besides, the “Response (n) Mean ± SD” value in the assay with male NMRI mice (10 mg/kg i.p.) came out at 32.38 ± 2.34; with male NMRI mice (20 mg/kg i.p.), 25.38 ± 3.43; with male NMRI mice (40 mg/kg i.p.), 17.63 ± 4.79; in the assay with male NMRI mice (80 mg/kg i.p.), 11.88 ± 3.18. In addition, the “Estimated ED50 (mg/kg) (95% Confidence Interval)” value in the assay with male NMRI mice is on record as 22.80 (20.03–25.92) mg/kg. The “% Inhibition (10 µM)” value in assay [1] stood at 58.73%.

With `CS(=O)(=O)c1ccc(-c2cc(-c3ccc(F)cc3)n3c(n2)nc2ccccc23)cc1` [Compound 5l, 4-(4-Flourophenyl)-2-(4-(methylsulfonyl)phenyl)benzo[4,5]imidazo[1,2-a]pyrimidine], the figures for the IC50 at Ovine COX-1 and on Human recombinant COX-2 were 38.8 µM and 0.69 µM, respectively. For the same molecule, the “Response (n) Mean ± SD” value with male NMRI mice (10 mg/kg i.p.) is recorded as 34.25 ± 1.71; with male NMRI mice (20 mg/kg i.p.), 26.13 ± 2.67; with male NMRI mice (40 mg/kg i.p.) it was 19.25 ± 4.32; with male NMRI mice (80 mg/kg i.p.) it was 11.75 ± 1.48. In addition, the “Estimated ED50 (mg/kg) (95% Confidence Interval)” value in the assay with male NMRI mice is 25.26 (22.90–27.91) mg/kg. Moreover, in assay [1], the “% Inhibition (10 µM)” value worked out at 56.67%.

On to `CS(=O)(=O)c1ccc(-c2cc(-c3cccc(Cl)c3)n3c(n2)nc2ccccc23)cc1` [Compound 5n, 4-(3-Chlorophenyl)-2-(4-(methylsulfonyl)phenyl)benzo[4,5]imidazo[1,2-a]pyrimidine], for which the pIC50 is 4.98 on Ovine COX-1 and 6.62 on Human recombinant COX-2. Also, on Human recombinant COX-2 (COX-1 vs COX-2), the “Selectivity Index (SI)” value is given as 43.3. Moreover, the “Response (n) Mean ± SD” value stood at 28.50 ± 4.72 in the assay with male NMRI mice (5 mg/kg i.p.); 23.50 ± 3.20 in the assay on male NMRI mice (10 mg/kg i.p.); 19.88 ± 4.11 with male NMRI mice (20 mg/kg i.p.); 15.75 ± 4.35 in the assay on male NMRI mice (40 mg/kg i.p.); 11.50 ± 3.77 with male NMRI mice (80 mg/kg i.p.). In addition, the ED50 in the assay with male NMRI mice was 12.1 mg/kg. In assay [1], the inhibition at 10 µM came to 72.7%.
